From ChEMBL document CHEMBL4049424, “Hydroxypyridinone and 5-Aminolaevulinic Acid Conjugates for Photodynamic Therapy” (J Med Chem, 2017)

Experiments:
[1] = Drug metabolism in human MCF7 cells assessed as formation of protoporphyrin 9 preincubated for 2 hrs followed by compound washout measured after 24 hrs by HPLC-based fluorescence analysis; assay type: ADME, cell-based; details: mcf7, 24 h
Method in brief: (§1)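 Cells given ALA or conjugate for 2 h at 37 °C, then fresh medium without compound. At 24 h, lysed in CelLytic (15 min, room temperature), scraped and spun 1800g for 10 min. Supernatant PpIX read by fluorescence at 405/635 nm and normalised per mg protein (BCA). Untreated blanks subtracted.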

[2] = Drug metabolism in human KB cells assessed as protoporphyrin 9 formation at 500 uM preincubated for 1 hr at 4 degC followed by compound washout and subsequent incubation for 4 hrs at 37 degC by fluorescence spectrometer; assay type: ADME, cell-based
Method in brief: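 KB cells exposed 1 h to 500 μM prodrug in clear medium at either 4 °C or 37 °C, plates foil-wrapped. Compound then removed, PBS rinse, fresh medium, both plates 4 h at 37 °C. PpIX read in wells at 405/635 nm after subtracting untreated wells.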

MCF7R = assay: Phototoxicity in human doxorubicin resistant MCF7/R cells assessed as reduction in cell viability preincubated for 4 hrs followed by irradiation with blue light at 2.5 J/cm2 and subsequent incubation for 18 hrs measured after 24 hrs post treatment by MTT assay; assay type: functional; details: for CC50: light or radiation study, read-out: LD50 (the source's name)
Method in brief: (§2)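 Cells seeded ~5 × 10^4 per well, grown 48 h, washed with PBS, then 4 h with compound (five concentrations within 1–100 μM, triplicate, three untreated control wells per plate). Irradiated with blue light, peak ~420 nm, 2.5 J/cm². Medium replaced, cells kept a further 18 h. MTT read at A570 24 h after treatment; survival expressed as percentage of control. LD50 taken from two sets of experiments.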

KB [3] = assay: Dark toxicity against human KB cells assessed as cell survival at 100 uM after 24 hrs by MTT assay; assay type: cell-based
KB [4] = assay: Dark toxicity against human KB cells at 200 uM preincubated for 4 hrs followed by compound washout measured after 24 hrs by MTT assay; assay type: cell-based
Method in brief: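 Dark toxicity in KB cells: 200 μM compound for 4 h with no light, removed, cells kept 24 h. Viability by MTT (2 h, A570 after DMSO solubilisation), given as % of untreated controls. Triplicate.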

[5] = Drug metabolism in human KB cells assessed as formation of protoporphyrin 9 at 100 uM after 6 to 24 hrs by fluorescence spectrometer; assay type: ADME, cell-based
Method in brief: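 Time course in KB cells at 37 °C after 100 μM conjugate, ALA, or 1:1 ALA + HPO mixture in serum-free medium. Well PpIX fluorescence read at 405 nm excitation / 635 nm emission, control autofluorescence subtracted, triplicate means.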

[6] = Drug metabolism in human doxorubicin resistant MCF7/R cells assessed as formation of protoporphyrin 9 preincubated for 2 hrs followed by compound washout measured after 24 hrs by HPLC-based fluorescence analysis; assay type: ADME, cell-based; details: mcf7r; method in brief: as §1
KB [7] = assay: Phototoxicity in human KB cells assessed as cell survival at 10 uM preincubated for 4 hrs followed by irradiation with blue light at 2.5 J/cm2 and subsequent incubation for 18 hrs measured after 24 hrs post treatment by MTT assay relative to control; assay type: functional; details: light or radiation study, read-out: Survival; method in brief: as §2
[8] = Drug metabolism in human KB cells assessed as formation of protoporphyrin 9 at 50 uM after 24 hrs by fluorescence spectrometer relative to ALA; assay type: ADME, cell-based
Method in brief: (§3)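 KB monolayers (48 h after seeding ~5×10^4/well) washed, then given prodrug or ALA at 50 μM in serum-free medium at 37 °C. PpIX fluorescence read in wells at 2, 4, 6 and 24 h, excitation 405 nm, emission 635 nm. Untreated wells subtracted for autofluorescence; mean intensity in arbitrary units, triplicate.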

MCF7 = assay: Phototoxicity in human MCF7 cells assessed as reduction in cell viability preincubated for 4 hrs followed by irradiation with blue light at 2.5 J/cm2 and subsequent incubation for 18 hrs measured after 24 hrs post treatment by MTT assay; assay type: functional; details: for CC50: MCF7, light or radiation study, read-out: LD50 (the source's name); method in brief: as §2
[9] = Drug metabolism in human doxorubicin resistant MCF7/R cells assessed as formation of protoporphyrin 9 at 50 uM after 6 hrs by fluorescence spectrometer; assay type: ADME, cell-based; details: mcf7r
Method in brief: (§4)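 MCF-7 or MCF-7R cells incubated 6 h at 37 °C with 50 μM conjugate, or with 50 μM ALA and HPO as a 1:1 mixture, in serum-free medium. PpIX fluorescence read in wells at 405/635 nm, untreated-well values subtracted, triplicate.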

[10] = Drug metabolism in human doxorubicin resistant MCF7/R cells assessed as formation of protoporphyrin 9 after 6 hrs by fluorescence spectrometer; assay type: ADME, cell-based; details: mcf7r
Method in brief: (§5)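 MCF-7R monolayers exposed 6 h at 37 °C to ALA, conjugates or ALA hexyl/octyl esters at 1–100 μM in serum-free medium. PpIX emission at 635 nm (405 nm excitation; spectra 600–750 nm) read in wells. Untreated controls subtracted; mean of triplicates in arbitrary units.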

[11] = Drug metabolism in human doxorubicin resistant MCF7/R cells assessed as formation of protoporphyrin 9 at 1 to 100 uM after 6 hrs by fluorescence spectrometer; assay type: ADME, cell-based; details: mcf7r
Method in brief: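 Cells seeded ~5 × 10^4 per well and grown 48 h, washed with PBS. Then 6 h at 37 °C with 1–100 μM prodrug in serum-free medium. PpIX fluorescence read with excitation 405 nm and emission 635 nm (scan 600–750 nm, 515 nm long-pass filter). Values are mean intensity in arbitrary units after subtracting no-prodrug control wells. Triplicate.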

[12] = Drug metabolism in human KB cells assessed as formation of protoporphyrin 9 preincubated for 2 hrs followed by compound washout measured after 24 hrs by HPLC-based fluorescence analysis; assay type: ADME, cell-based; method in brief: as §1
[13] = Drug metabolism in human KB cells assessed as formation of protoporphyrin 9 at 50 uM after 2 to 24 hrs by fluorescence spectrometer; assay type: ADME, cell-based; method in brief: as §3
KB [14] = assay: Phototoxicity in human KB cells assessed as reduction in cell viability preincubated for 4 hrs followed by irradiation with blue light at 2.5 J/cm2 and subsequent incubation for 18 hrs measured after 24 hrs post treatment by MTT assay; assay type: functional; details: for CC50: light or radiation study, read-out: LD50 (the source's name); method in brief: as §2
[15] = Drug metabolism in human MCF7 cells assessed as formation of protoporphyrin 9 at 50 uM after 6 hrs by fluorescence spectrometer; assay type: ADME, cell-based; details: mcf7, 6 h; method in brief: as §4
[16] = Drug metabolism in human doxorubicin resistant MCF7/R cells assessed as formation of protoporphyrin 9 at 100 uM after 6 hrs by fluorescence spectrometer; assay type: ADME, cell-based; details: mcf7r; method in brief: as §5
[17] = Prodrug conversion in human doxorubicin resistant MCF7/R cells assessed as accumulation of ALA at 100 uM after 2 hrs by HPLC-based fluorescence analysis relative to ALA; assay type: ADME, cell-based; details: mcf7r
Method in brief: (§6)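 KB or MCF-7R cells incubated 2 h with 100 μM ALA or conjugate, then extracted with CelLytic. Lysate ALA derivatised with acetylacetone/ethanol/water (15/45/40) plus 10% formaldehyde at 100 °C for 10 min. Analysed by C18 HPLC with fluorescence detection (excitation 370 nm, emission 460 nm) against spiked-lysate calibration. Normalised per mg protein.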

[18] = Prodrug conversion in human KB cells assessed as accumulation of ALA at 100 uM after 2 hrs by HPLC-based fluorescence analysis relative to ALA; assay type: ADME, cell-based; method in brief: as §6
[19] = Drug metabolism in human doxorubicin resistant MCF7/R cells assessed as formation of protoporphyrin 9 at 1 to 100 uM after 6 hrs by fluorescence spectrometer relative to ALA; assay type: ADME, cell-based; details: mcf7r; method in brief: as §5
[20] = Dark toxicity against human KB cells assessed as cell survival at 100 uM after 4 hrs by MTT assay; assay type: cell-based; details: read-out: Survival
Method in brief: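 Cells seeded ~5 × 10^4 per well, grown 48 h, washed with PBS, then exposed to compound in medium for 4 h without irradiation. Incubation then continued for 24 h after prodrug removal. Viability by MTT (1 mg/mL, 2 h), formazan dissolved in DMSO, A570, expressed as percentage of untreated control wells on the same plate. Triplicate.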

KB [21] = assay: Dark toxicity against human KB cells preincubated for 4 hrs followed by compound washout measured after 24 hrs by MTT assay; assay type: cell-based
Method in brief: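 KB cells seeded ~5×10^4/well, grown 48 h, PBS-washed, then exposed to compound for 4 h without irradiation. Medium replaced and cells kept a further ~24 h. Survival by MTT (1 mg/mL in EMEM, 2 h), formazan dissolved in DMSO, A570, expressed as % of untreated control wells. Triplicate wells.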

SMILES | Drug metabolism [1] | Drug metabolism [2] | Activity (MCF7R) | CC50 (MCF7R) [µM] | Activity (KB [3]) | Activity (KB [4]) | Drug metabolism [5] | Drug metabolism [6] | viability at 10 µM (KB [7]) [%] | fold change (FC) [8] | Activity (MCF7) | CC50 (MCF7) [µM] | Drug metabolism [9] | Drug metabolism [10] | Flu intensity [11] [a.u.] | Drug metabolism [12] | Drug metabolism [13] | Activity (KB [14]) | CC50 (KB [14]) [µM] | Drug metabolism [15] | further results
CCc1c(O)c(=O)ccn1CCCCCCCCCCCCOC(=O)CCC(=O)CN.Cl | Metabolite_Detected | Metabolite_Detected | Dose-dependent effect | 5.5 | Non-Toxic | Non-Toxic | Metabolite_Detected | Metabolite_Detected | < 6 | 9.2 | Dose-dependent effect | 12.9 | Metabolite_Detected | Dose-dependent effect | 2 to 25 | Metabolite_Detected | Metabolite_Detected | Dose-dependent effect | 2.5 | Metabolite_Detected | 
CCc1c(O)c(=O)ccn1CCOC(=O)CCC(=O)CN.Cl | Metabolite_Detected |  | Dose-dependent effect | 122 | Non-Toxic | Non-Toxic |  |  |  |  | Dose-dependent effect | 124 |  |  |  |  |  | Dose-dependent effect | 115 |  | Drug metabolism [16]: Metabolite_Notdetected
CCc1c(O)c(=O)ccn1CCCCCCCCOC(=O)CCC(=O)CN.Cl.Cl | Metabolite_Detected | Metabolite_Detected | Dose-dependent effect | 4.2 | Non-Toxic | Non-Toxic | Metabolite_Detected | Metabolite_Detected | < 6 | 8 | Dose-dependent effect | 10.9 | Metabolite_Detected | Dose-dependent effect | 2 to 25 | Metabolite_Detected | Metabolite_Detected | Dose-dependent effect | 3.1 | Metabolite_Detected | fold change (FC) [17]: 6; fold change (FC) [18]: 6
CCc1c(O)c(=O)ccn1CCCCCCCCCCOC(=O)CCC(=O)CN.Cl | Metabolite_Detected | Metabolite_Detected | Dose-dependent effect | 3.9 | Non-Toxic | Non-Toxic | Metabolite_Detected | Metabolite_Detected | < 6 | 10.2 | Dose-dependent effect | 8.1 | Metabolite_Detected | Dose-dependent effect | 2 to 25 | Metabolite_Detected | Metabolite_Detected | Dose-dependent effect | 2.3 | Metabolite_Detected | fold change (FC) [17]: 8; fold change (FC) [18]: 8
CCc1c(O)c(=O)ccn1CCCCCCOC(=O)CCC(=O)CN.Cl | Metabolite_Detected | Metabolite_Detected | Dose-dependent effect | 8.1 | Non-Toxic | Non-Toxic | Metabolite_Detected | Metabolite_Detected |  |  | Dose-dependent effect | 13.4 | Metabolite_Detected | Dose-dependent effect | 2 to 25 | Metabolite_Detected |  | Dose-dependent effect | 5.2 | Metabolite_Detected | fold change (FC) [19]: > 15
CC(O)c1c(O)c(=O)ccn1CCCCCCOC(=O)CCC(=O)CN.Cl (stereo unspecified) |  |  | Dose-dependent effect | 8.4 | Non-Toxic | Non-Toxic |  | Metabolite_Detected |  |  | Dose-dependent effect | 16.6 |  |  |  | Metabolite_Detected |  | Dose-dependent effect | 24.1 |  | fold change (FC) [19]: > 10
CNC(=O)c1c(O)c(=O)ccn1CCCCCCOC(=O)CCC(=O)CN.Cl |  |  | Dose-dependent effect | 104 | Non-Toxic | Non-Toxic |  |  |  |  | Dose-dependent effect | 113 |  |  |  |  |  | Dose-dependent effect | 108 |  | Drug metabolism [11]: Metabolite_Notdetected
CCCCCCCCOC(=O)CCC(=O)CN |  |  |  |  |  |  |  |  |  |  |  |  |  |  |  |  |  |  |  |  | viability at 4 h, 100 µM [20]: 14%; Activity (KB [21]): Toxic
CCc1c(O)c(=O)ccn1CCCCOC(=O)CCC(=O)CN.Cl | Metabolite_Detected | Metabolite_Detected | Dose-dependent effect | 61.2 | Non-Toxic | Non-Toxic |  |  |  |  | Dose-dependent effect | 76.5 |  | Dose-dependent effect | 2 to 25 |  |  | Dose-dependent effect | 65.1 |  | 
